Laboratory results: ChEMBL document CHEMBL4251737, “Imidazo[2,1-b]benzothiazol Derivatives as Potential Allosteric Inhibitors of the Glucocorticoid Receptor” (ACS Med Chem Lett, 2018)
Values joined by “and” are separate entries in the source; they are usually repeats but may differ in a detail not shown here. Equal entries are not always repeated. Active and inactive are the calls of the source. The rule behind the calls is not given here.

Assays:
[1] = biological target: T1, Glucocorticoid receptor (Homo sapiens) (UniProt P04150); experiment: Transactivation of GCR (unknown origin) expressed in human fibrosarcoma cells at 0.1 uM after 6 hrs by luciferase reporter gene assay; type: cell-based
T1 sequence (whole entry): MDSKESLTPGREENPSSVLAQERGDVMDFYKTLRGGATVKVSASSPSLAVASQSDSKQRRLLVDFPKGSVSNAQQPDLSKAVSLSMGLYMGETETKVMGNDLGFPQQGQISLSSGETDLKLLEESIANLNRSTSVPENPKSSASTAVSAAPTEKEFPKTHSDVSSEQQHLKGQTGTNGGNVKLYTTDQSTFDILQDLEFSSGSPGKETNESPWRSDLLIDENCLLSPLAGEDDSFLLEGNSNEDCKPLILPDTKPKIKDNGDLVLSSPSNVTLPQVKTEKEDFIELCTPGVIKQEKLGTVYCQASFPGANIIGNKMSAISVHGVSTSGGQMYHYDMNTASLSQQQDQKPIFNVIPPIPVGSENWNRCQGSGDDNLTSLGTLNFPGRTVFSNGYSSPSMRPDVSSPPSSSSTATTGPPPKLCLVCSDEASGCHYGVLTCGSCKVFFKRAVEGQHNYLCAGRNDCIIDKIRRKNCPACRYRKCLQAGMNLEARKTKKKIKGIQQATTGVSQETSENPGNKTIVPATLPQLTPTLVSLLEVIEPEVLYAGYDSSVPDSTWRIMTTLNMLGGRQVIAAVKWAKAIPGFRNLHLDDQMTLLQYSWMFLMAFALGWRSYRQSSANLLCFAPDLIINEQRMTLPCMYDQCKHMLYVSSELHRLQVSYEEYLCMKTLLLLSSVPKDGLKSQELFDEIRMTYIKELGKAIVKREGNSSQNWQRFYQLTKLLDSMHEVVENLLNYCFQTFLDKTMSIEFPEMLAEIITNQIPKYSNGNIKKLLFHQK
In short: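 GCR luciferase reporter run with single compound at 0.1 µM to probe agonism; reference agonist DEX at 1 µM.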

[2] = biological target: T1, Glucocorticoid receptor (Homo sapiens); experiment: Transrepression of GCR (unknown origin) expressed in human fibrosarcoma cells assessed as inhibition of DEX-induced GCR activation at 0.1 uM after 6 hrs by luciferase reporter gene assay relative to DEX; values are per cent of control
HeLa [3] = experiment: Cytotoxicity against human HeLa cells after 72 hrs by MTT assay; type: cell-based
In short: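 HeLa cells exposed 72 h in complete medium to 0.4, 2, 10, 50 and 250 µM; viability read by MTT. Means ± SE of 3 independent experiments run in triplicate.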

HeLa [4] = experiment: Down regulation of GCRalpha expression in human HeLa cells at 0.4 uM after 24 hrs by Taqman-based real-time PCR analysis relative to control; type: functional
In short: (§1)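 GCR transcripts quantified in HeLa cells after 24 h treatment at 0.4 and 2 µM. Means ± SD of 3 independent experiments; compared by one-way ANOVA.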

HeLa [5] = experiment: Down regulation of GCRalpha expression in human HeLa cells at 2 uM after 24 hrs by Taqman-based real-time PCR analysis relative to control; type: functional, cell-based; in short: as §1
[6] = biological target: T1, Glucocorticoid receptor (Homo sapiens); experiment: Transrepression of GCR in human HeLa cells assessed as down regulation of GILZ mRNA expression at 0.4 uM after 24 hrs by Taqman-based real-time PCR analysis; type: cell-based
In short: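 GILZ expression measured in HeLa cells after 24 h treatment at 0.4 and 2 µM, relative to untreated cells.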

[7] = biological target: T1, Glucocorticoid receptor (Homo sapiens); experiment: Transrepression of GCR in human HeLa cells assessed as suppression of DEX-induced GILZ mRNA expression at 0.4 to 2 uM after 24 hrs by Taqman-based real-time PCR analysis; type: cell-based
In short: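 HeLa cells treated 24 h with DEX alone (0.1 µM) or DEX plus compound; GILZ transcription measured. RU486 plus DEX served as competitive-antagonist control.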

[8] = Solubility of the compound in water; type: physicochemical; conditions: buffer
[9] = biological target: T1, Glucocorticoid receptor (Homo sapiens); experiment: Transrepression of GCR (unknown origin) expressed in human fibrosarcoma cells assessed as suppression of TNF-induced NFkappaB activity at 1 uM pretreated for 2 hrs followed by TNF addition after 4 hrs by luciferase reporter gene assay relative to control; type: cell-based
In short: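 Cells pretreated 2 h with compound alone, then TNF added and combination treatment continued 4 h; NF-kB luciferase reporter activity measured.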

Row | Compound | Activity [1] | residual activity [2] | EC50 (HeLa [3]) [µM] | Activity [6] | further results
1 | OCc1ccc(-c2cn3c(n2)sc2ccccc23)cc1 | inactive | 34% |  |  | 
2 | COC(=O)c1ccc(-c2cn3c4c(sc3n2)CCCC4)cc1 |  |  | 7.7 | Active | Activity (HeLa [4]): Active; Activity (HeLa [5]): inactive
3 | NCc1ccc(-c2cn3c(n2)sc2ccccc23)cc1 [listing 1 of 2 here] | inactive |  |  | Active | Activity [7]: inactive
4 | Nc1ccc(-c2cn3c(n2)sc2ccccc23)cc1 | inactive | 23% |  |  | 
5 | CCn1c2ccccc2n2cc(-c3ccc(C#N)cc3)nc12 | inactive | 25% |  |  | 
6 | NCc1ccc(-c2cn3c(n2)sc2ccccc23)cc1 [listing 2 of 2 here] |  |  | 3.6 |  | 
7 | O=C(O)c1ccc(-c2cn3c4c(sc3n2)CCCC4)cc1 |  |  | 170 | Active | Activity (HeLa [4]): 50%; Activity (HeLa [5]): inactive
8 | Cc1ccc(-c2cn3c(n2)sc2ccccc23)cc1 | inactive | 30% |  |  | 
9 | Cl.NCc1ccc(-c2cn3c(n2)sc2ccccc23)cc1 |  |  |  |  | solubility [8]: Soluble
10 | Brc1ccc(-c2cn3c(n2)sc2ccccc23)cc1 | inactive | 20% |  |  | 
11 | N#Cc1ccc(-c2cn3c4c(sc3n2)CCCC4)cc1 | inactive | 18% | 1.7 | Active | Activity [9]: 76%; Activity [7]: inactive
12 | N#Cc1ccc(-c2cn3c4c(sc3n2)C(=O)CCC4)cc1 |  |  | 16 | Active | Activity (HeLa [4]): Active; Activity (HeLa [5]): inactive
13 | Cl.NCc1ccc(-c2cn3c4c(sc3n2)CCCC4)cc1 | inactive | 23% and 35% |  |  | solubility [8]: Soluble
